T cruzi growth-1: blocks T. cruzi growth in NIH3T3 culture. T. cruzi beta-gal in NIH3T3, GalScreen luminescence, 90 h. 77,000 tested, 5.9% active. inhibition, % at 8.34 µM;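 active = mean inhibition above about 93%, with at least 55% of replicates each passing it, limit read from the data, passing the limit was not always enough; inconclusive = only one of those two conditions holds; inactive = neither condition holds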
IDH1 R132H inh: blocks human IDH1 R132H reductase activity; inhibition, % at 10 µM; diaphorase/resazurin fluorescence, 60 min; AID 624101; O75874; 70,000 tested, 0.18% active; in the data active = inhibition above about 34%; inconclusive = no clear call, values can overlap the other calls; inactive = below about 11%;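 note: 0% = DMSO and 100% = no enzyme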
Target sequence (O75874 whole entry R132H): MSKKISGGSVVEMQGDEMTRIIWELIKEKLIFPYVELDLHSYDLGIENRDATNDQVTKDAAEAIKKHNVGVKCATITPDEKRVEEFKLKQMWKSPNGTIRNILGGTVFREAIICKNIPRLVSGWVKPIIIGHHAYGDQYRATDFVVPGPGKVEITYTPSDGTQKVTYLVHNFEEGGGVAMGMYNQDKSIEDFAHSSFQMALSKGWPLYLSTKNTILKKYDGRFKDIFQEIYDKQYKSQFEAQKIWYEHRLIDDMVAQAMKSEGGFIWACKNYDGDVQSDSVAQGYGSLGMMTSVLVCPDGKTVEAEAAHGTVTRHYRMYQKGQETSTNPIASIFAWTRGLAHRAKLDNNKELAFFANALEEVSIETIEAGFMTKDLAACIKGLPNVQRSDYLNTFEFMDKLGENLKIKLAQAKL
KDM4C inh: blocks human GASC-1 (KDM4C) demethylase activity. GST-KDM4C 2-372, H3K9me3 peptide, LANCE TR-FRET. inhibition, % at 12.5 µM. 96,000 tested, 0.15% active;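 active = mean replicate inhibition above about 25%, with at least 55% of replicates also reaching it, limit read from the data, passing the limit was not always enough; inconclusive = only one of those two conditions met; inactive = neither condition met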
Target sequence (Q9H3R0 2-372 limits assumed): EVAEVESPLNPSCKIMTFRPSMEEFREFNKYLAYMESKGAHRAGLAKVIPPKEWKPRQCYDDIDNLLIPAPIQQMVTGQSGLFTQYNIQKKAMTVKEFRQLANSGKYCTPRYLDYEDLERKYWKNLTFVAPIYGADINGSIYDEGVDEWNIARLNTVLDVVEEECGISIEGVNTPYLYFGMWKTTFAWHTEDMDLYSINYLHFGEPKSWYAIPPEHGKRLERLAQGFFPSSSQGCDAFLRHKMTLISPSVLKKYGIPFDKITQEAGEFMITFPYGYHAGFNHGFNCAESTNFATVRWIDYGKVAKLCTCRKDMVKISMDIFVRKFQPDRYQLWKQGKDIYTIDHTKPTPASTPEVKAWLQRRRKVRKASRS
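Material: GST-tagged GASC-1 (JMJD2C) catalytic fragment, aa 2-372. Input: enzyme final amount 10 nM. Medium: HEPES buffer, pH 7.5, plus ascorbate. Reagent: H3K9me3 peptide substrate, Fe(II), 2-oxoglutarate. Doses: single dose. Times: reaction 30 min RT, detection step 1 h RT. Measured by: LANCE TR-FRET. Evaluation: Fall in 671/618 emission ratio as inhibition.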
T cruzi growth-2: inhibitors of T. cruzi proliferation | shares compounds with T cruzi growth-1 | T. cruzi beta-gal in NIH3T3, GalScreen luminescence, 90 h | inhibition, % at 8.35 µM | 5,600 tested, 72% active;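 active = mean replicate inhibition above about 95% and at least 55% of replicates individually reaching it, limit read from the data; inconclusive = only one of the two criteria is met; inactive = neither criterion is met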
T cruzi growth-3: inhibitors of T. cruzi proliferation. shares compounds with T cruzi growth-1. T. cruzi beta-gal in NIH3T3, GalScreen luminescence, 90 h. inhibition, % at 2.09 µM. 5,600 tested, 21% active;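 active = mean inhibition above about 95%, with at least 55% of replicates also reaching it, limit read from the data; inconclusive = meets just one of the two conditions; inactive = meets neither condition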;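 note: plate controls were neutral control median for no effect and positive control median for full effect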
3T3 cytotox: kills mouse NIH/3T3 fibroblasts. shares compounds with T cruzi growth-1. NIH/3T3 viability, CellTiter-Glo ATP luminescence, 90 h. cytotoxicity (signal decrease), % at 8.35 µM. 5,600 tested, 14% active;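 active = mean signal decrease across replicates above about 35% based on untreated-well scatter, with enough replicates individually passing, limit read from the data; inconclusive = no rule stated though some were filed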;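 note: 0% = median of neutral control wells and 100% = median of positive control wells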
NIH3T3 tox 2: kills mouse NIH/3T3 fibroblasts; NIH/3T3 viability, CellTiter-Glo ATP luminescence, 90 h; 5,600 tested, 56% active; inhibition, % at 24.9 µM; shares compounds with T cruzi growth-1;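 active = mean loss of cell viability signal at or above a set limit, and enough replicates individually reaching it; inconclusive = meets only the mean limit or only the replicate share; inactive = meets neither condition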;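 note: 0% = median of neutral control wells and 100% = median of positive control wells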
The depositor's hits bear a star; ? = inconclusive; nt = not tested or not shown. This is one part of a sample in which hits are shown more often than they occur.

SMILES | T cruzi growth-1 | IDH1 R132H inh | KDM4C inh | T cruzi growth-2 | T cruzi growth-3 | 3T3 cytotox | NIH3T3 tox 2
COC(=O)Cc1c(/C(Cl)=C/C(=O)O)oc2cc(C)cc(O)c2c1=O | nt | -1 | nt | nt | nt | nt | nt
CN(C)CC(=O)N1[C@H](CO)[C@@H](c2ccc(C#CC3CCCCC3)cc2)[C@@H]1C#N | 99* | nt | -1 | 102* | 66 | -12 | 106*
COC(=O)C1=C2C(=O)c3c(O)cc(CO)cc3OC2C(O)C=C1 (stereo not given) | nt | 2 | nt | nt | nt | nt | nt
C[C@H](CO)N1C[C@H](C)[C@H](CN(C)C(=O)Nc2ccc(C(F)(F)F)cc2)OCCCC[C@H](C)Oc2ccc(NC(=O)Cc3ccccc3)cc2C1=O | ? | nt | -1 | 103* | 102* | 18 | 33*
C[C@H]1CN([C@@H](C)CO)S(=O)(=O)c2ccc(C#CCN(C)C)cc2O[C@H]1CN(C)Cc1cccnc1 | 86 | 7 | 2 | nt | nt | nt | nt
C[C@@H]1CN([C@@H](C)CO)S(=O)(=O)c2ccc(-c3ccc(C(=O)N(C)C)cc3)cc2O[C@H]1CN(C)Cc1ccc2c(c1)OCO2 | nt | nt | -1 | nt | nt | nt | nt
O=C(COc1ccc(Cl)cc1Br)Nc1ccccc1C(=O)Nc1ccccc1 | nt | -1 | nt | nt | nt | nt | nt
C[C@@H]1CN([C@H](C)CO)S(=O)(=O)c2ccc(-c3ccncc3)cc2O[C@H]1CN(C)Cc1ccccn1 | 112* | nt | -2 | 94 | ? | ? | 58*
COC(=O)c1c(NC(=O)CN(c2cc(C)ccc2C)S(C)(=O)=O)sc2c1CCCC2 | nt | 1 | nt | nt | nt | nt | nt
Cc1sc2nc(SCC(=O)c3ccc4c(c3)OCCO4)n(-c3ccccc3)c(=O)c2c1C | nt | 0 | nt | nt | nt | nt | nt
Nc1nnc(SCC(=O)Nc2ccc(Br)cc2Cl)n1-c1ccccc1 | nt | 1 | nt | nt | nt | nt | nt
CCCN(C)C[C@@H]1Oc2cc(C#Cc3ccc(OC)cc3)ccc2S(=O)(=O)N([C@@H](C)CO)C[C@@H]1C | ? | 0 | -4 | 110* | 86 | 43* | 104*
C[C@H]1CN([C@@H](C)CO)S(=O)(=O)c2ccc(C#CCN(C)C)cc2O[C@H]1CN(C)C(=O)C1CCC1 | 105* | -3 | 7 | 102* | 91 | -12 | -2
CC(NS(=O)(=O)c1ccccc1)C(=O)Nc1ccc(Cl)c(C(F)(F)F)c1 (stereo not given) | nt | 0 | nt | nt | nt | nt | nt
C[C@@H]1CN([C@@H](C)CO)C(=O)c2cc(C#Cc3cccc(F)c3)cnc2O[C@H]1CN(C)C(=O)c1ccccc1F | 110* | 1 | -1 | 109* | 47 | 21 | 25
COc1ccc(NC(=O)Nc2ccc3c(c2)C(=O)N([C@@H](C)CO)C[C@H](C)[C@@H](CN(C)Cc2ccc4c(c2)OCO4)OCCCC[C@H](C)O3)cc1 | ? | nt | 0 | 103* | 78 | -5 | 105*
Cc1noc(C)c1-c1nc(CSc2n[nH]c(=O)n2C2CC2)no1 | nt | 0 | nt | nt | nt | nt | nt
COc1ccc(CNC(=O)c2cc3c(c(-c4cccc(-c5cccc(C#N)c5)c4)n2)[C@@H](CCO)N([S@](=O)C(C)(C)C)C3)cc1 | ? | 0 | -7 | 107* | 100* | 19 | 45*
C[C@H]1CN([C@@H](C)CO)C(=O)c2cccc(NC(=O)c3ccc(-c4nccs4)cc3)c2O[C@@H]1CN(C)Cc1ccc(C(F)(F)F)cc1 | 109* | -1 | -2 | 95 | 87 | -4 | 84*
C[C@@H]1CN([C@@H](C)CO)S(=O)(=O)c2ccc(C#CCN(C)C)cc2O[C@H]1CN(C)C(=O)C1CCCCC1 | nt | nt | -2 | nt | nt | nt | nt
CCCC#Cc1ccc2c(c1)O[C@H](CN(C)C(=O)CC1CC1)[C@@H](C)CN([C@@H](C)CO)S2(=O)=O | 111* | -4 | -1 | 104* | 70 | 8 | 48*
CN(C)C(=O)c1ccc(-c2ccc([C@@H]3[C@H](CO)N4CCCCN(CCC(F)(F)F)C[C@@H]34)cc2)cc1 | 68 | nt | 0 | nt | nt | nt | nt
O=C1C(=O)N(Cc2ccco2)C(c2cccc(O)c2)C1C(=O)c1ccco1 (stereo not given) | nt | 0 | nt | nt | nt | nt | nt
Cc1cc(OCC(=O)Nc2ccc3oc(-c4ccncc4)nc3c2)cc(C)c1Cl | nt | 0 | nt | nt | nt | nt | nt
CCn1c(SCC(=O)Nc2ccc(Cl)cc2Cl)nnc1-c1ccccc1F | nt | 0 | nt | nt | nt | nt | nt
SMILES | T cruzi growth-1 | IDH1 R132H inh | KDM4C inh | T cruzi growth-2 | T cruzi growth-3 | 3T3 cytotox | NIH3T3 tox 2
COc1ccc(OC)c(-c2cc(C(=O)NC(C)c3ccc(OC)c(OC)c3)c3ccccc3n2)c1 (stereo not given) | nt | 0 | nt | nt | nt | nt | nt
N#C[C@H]1N[C@@H](CO)[C@@H]1c1ccc(-c2ccccc2F)cc1 | 58 | nt | -2 | nt | nt | nt | nt
Cc1ccc(N(CC(N)=O)S(=O)(=O)c2ccccc2)cc1 | nt | 0 | nt | nt | nt | nt | nt
Cc1ccc(-c2ccc([C@H]3[C@H]4CN(C(=O)Nc5ccccc5)CCCCN4[C@H]3CO)cc2)cc1 | 109* | nt | -2 | 107* | 43 | 21 | 91*
CC(C)=CCC/C(C)=C/CC(O)/C(C)=C/Cc1cc(C(=O)O)ccc1O (stereo not given) | nt | 0 | nt | nt | nt | nt | nt
CCOC(=O)c1c(NC(=O)CN2C(=O)COc3ccc(Cl)cc32)sc2c1CCCC2 | nt | 0 | nt | nt | nt | nt | nt
C[C@H](O)C#Cc1ccc([C@H]2[C@H]3CN(C(=O)c4ccncc4)CCCCN3[C@H]2CO)cc1 | 101* | nt | 1 | -4 | 1 | -9 | 11
O=C(COc1ccccc1)Nc1ccc(Cl)cc1C(=O)O | nt | 0 | nt | nt | nt | nt | nt
COc1ccc(N2C(=O)CC(SCC(=O)Nc3ccc(Cl)c(Cl)c3)C2=O)cc1 (stereo not given) | nt | 0 | nt | nt | nt | nt | nt
CC(=O)OC1=C(C(=O)c2ccccc2)N(C)S(=O)(=O)c2ccccc21 | nt | -1 | nt | nt | nt | nt | nt
Cc1cccc(-c2ccc([C@@H]3[C@@H](CO)N4CCCCN(Cc5cncnc5)C[C@H]34)cc2)c1 | 48 | nt | 0 | nt | nt | nt | nt
Cc1ccc(-c2ccc3c(c2)O[C@H](CN(C)C(=O)C2CCC2)[C@H](C)CN([C@H](C)CO)S3(=O)=O)cc1 | 87 | 1 | -1 | nt | nt | nt | nt
CC(C)NC(=O)Nc1cccc2c1O[C@H](CN(C)Cc1ccc(Oc3ccccc3)cc1)[C@H](C)CN([C@@H](C)CO)C2=O | 54 | -1 | -1 | nt | nt | nt | nt

Screening data from PubChem.
